Assay results: ChEMBL document CHEMBL2086265, “Design of inhibitors of Helicobacter pylori glutamate racemase as selective antibacterial agents: incorporation of imidazoles onto a core pyrazolopyrimidinedione scaffold to improve bioavailabilty” (Bioorg Med Chem Lett, 2012)
Converted amounts (≈) assume the structure as drawn.

Legend:
Helicobacter pylori [1] = assay: Antibacterial activity against Helicobacter pylori infected in mouse assessed as log reduction CFU at 40 mg/kg administered QID for 2 days relative to untreated control
Helicobacter pylori [2] = assay: Antibacterial activity against wild type Helicobacter pylori 055; format: functional
[3] = Plasma protein binding in mouse at 10 uM after 16 hrs by Dianorm method; format: ADME, cell-free; details: read-out: PPB (converted)
[4] = Half life in mouse at 5 mg/kg, iv and 40 mg/kg, po; format: ADME, organism-based; details: in vivo
[5] = Volume of distribution at steady state in mouse at 5 mg/kg, iv and 40 mg/kg, po; format: ADME, organism-based; details: in vivo, read-out: Vdss
[6] = Intrinsic clearance in human liver microsomes at 2 uM assessed per mg of protein; format: ADME, Microsome; details: read-out: CLH
[7] = Intrinsic clearance in mouse liver microsomes at 2 uM assessed per mg of protein; format: ADME, Microsome; details: read-out: CLH
[8] = Dissociation constant, pKa of the compound; format: physicochemical
[9] = Clearance in mouse at 5 mg/kg, iv and 40 mg/kg, po; format: ADME, organism-based; details: in vivo
Glutamate racemase = biological target: T1, Glutamate racemase (Helicobacter pylori J99, UniProt Q9ZLT0); assay: Inhibition of Helicobacter pylori J99 glutamate racemase
T1 sequence (Q9ZLT0 whole entry): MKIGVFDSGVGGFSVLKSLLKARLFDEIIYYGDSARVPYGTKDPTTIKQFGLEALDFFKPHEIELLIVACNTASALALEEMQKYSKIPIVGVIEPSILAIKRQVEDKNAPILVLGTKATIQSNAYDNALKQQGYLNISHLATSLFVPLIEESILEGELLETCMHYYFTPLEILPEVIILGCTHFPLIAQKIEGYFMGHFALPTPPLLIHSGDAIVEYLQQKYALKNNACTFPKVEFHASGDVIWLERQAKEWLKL
Outline: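 The racemase was expressed from the murI gene of H. pylori J99 chromosomal DNA. IC50 was taken as the mean of duplicate determinations, using a method cited from earlier work.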

[10] = Oral bioavailability in mouse at 40 mg/kg; format: ADME, organism-based; details: in vivo
Helicobacter pylori [11] = assay: Antibacterial activity against AcrAB-TolC efflux pump-dificient Helicobacter pylori; format: functional
Helicobacter pylori [12] = assay: Ratio of MIC for wild type Helicobacter pylori 055 to MIC for AcrAB-TolC efflux pump-dificient Helicobacter pylori
Helicobacter pylori [13] = assay: Antibacterial activity against Helicobacter pylori infected in mouse assessed as log reduction CFU at 10 mg/kg administered BID for 2 days relative to untreated control; format: functional
[14] = Inhibition of Escherichia coli MurI
[15] = Inhibition of Staphylococcus aureus MurI
[16] = Inhibition of Enterococcus faecalis MurI
[17] = Plasma protein binding in mouse; format: ADME, cell-free; details: read-out: PPB (converted)
Outline: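 Plasma protein binding in mouse plasma used a […] compound solution in a dialysis plasma well, incubated at 37 °C for 16 h. Free fraction came from the ratio of drug in buffer to drug in buffer plus plasma wells, both quantified by LC/MS.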

| Compound | FC (Helicobacter pylori [1]) | MIC (Helicobacter pylori [2]) [µg/mL] | fraction unbound at 16 h, 10 µM [3] | half-life [4] [h] | Vd [5] [L/kg] | microsomal CLint at 2 µM [6] [µL/min/mg] | microsomal CLint at 2 µM [7] [µL/min/mg] | pKa [8] | clearance [9] [mL/min/kg] | IC50 (Glutamate racemase) [nM] | bioavailability [10] [%] | MIC (Helicobacter pylori [11]) [µg/mL] | Ratio (Helicobacter pylori [12]) | FC (Helicobacter pylori [13]) | IC50 [14] [nM] | IC50 [15] [nM] | IC50 [16] [nM] | fraction unbound [17] |
| --- | --- | --- | --- | --- | --- | --- | --- | --- | --- | --- | --- | --- | --- | --- | --- | --- | --- | --- |
| C#CCn1c(=O)c2c(-c3cncn3C)n(Cc3ccnc4ccc(Cl)cc34)nc2n(CC2CC2)c1=O | 1 | 2 (≈ 4 µM) | 0.96 | 2.1 | 3.6 | < 14 | 18 | 7.2 | 20 | 24 | 100 | 0.5 (≈ 1 µM) |  |  |  |  |  |  |
| Cn1cncc1-c1c2c(=O)n(C)c(=O)n(CC3CC3)c2nn1Cc1ccnc2ccc(Cl)cc12 |  | 2 (≈ 4.2 µM) | > 0.969 | 0.7 | 1.2 | < 17 | 21 |  | 14 | 41 | 76 | 0.25 (≈ 0.525 µM) |  |  |  |  |  |  |
| CC(C)n1c(=O)c2c(-c3cc(C#N)cn3C)n(Cc3ccnc4ccc(Cl)cc34)nc2n(CC2CC2)c1=O |  | 4 (≈ 7.58 µM) |  |  |  | 26 | > 100 |  |  | 240 |  | 8 (≈ 15.2 µM) | <=2 |  |  |  |  |  |
| C#CCn1c(=O)c2c(-c3nc(C#N)cn3C)n(Cc3ccnc4ccc(Cl)cc34)nc2n(CC2CC2)c1=O |  | 1 (≈ 1.9 µM) |  |  |  | < 14 | 28 |  |  | 89 |  | 2 (≈ 3.81 µM) | <=2 |  |  |  |  |  |
| CCn1c(=O)c2c(-c3nc(C#N)cn3C)n(Cc3ccnc4ccc(Cl)cc34)nc2n(CC2CC2)c1=O |  | 2 (≈ 3.88 µM) |  |  |  | 51 | < 14 |  |  | 180 |  | 2 (≈ 3.88 µM) | <=2 |  |  |  |  |  |
| C=CCn1c(=O)c2c(-c3nc(C#N)cn3C)n(Cc3ccnc4ccc(Cl)cc34)nc2n(CC2CC2)c1=O |  | 2 (≈ 3.8 µM) |  |  |  | > 100 | > 100 |  |  | 250 |  | 4 (≈ 7.59 µM) | <=2 |  |  |  |  |  |
| COc1c(N2CCO[C@@H](CN(C)C)C2)c(F)cc2c(=O)c(C(=O)O)cn(C3CC3)c12 |  |  |  |  |  |  |  |  |  |  |  |  |  | 5 |  |  |  |  |
| Cn1cc(C#N)cc1-c1c2c(=O)n(C)c(=O)n(CC3CC3)c2nn1Cc1ccnc2ccc(Cl)cc12 |  | 0.5 (≈ 1 µM) |  |  |  | 14 | 50 |  |  | 25 |  | 0.8 (≈ 1.6 µM) | <=2 |  | > 400000 | > 400000 | > 400000 |  |
| CC(C)Cn1c(=O)n(C)c(=O)c2c(-c3ccncc3)n(Cc3cccc4ccccc34)nc21 |  |  |  |  |  |  |  |  |  |  |  |  |  |  | > 400000 | > 400000 | > 400000 |  |
| Cn1cc(S(C)(=O)=O)cc1-c1c2c(=O)n(C)c(=O)n(CC3CC3)c2nn1Cc1ccnc2ccc(Cl)cc12 |  | 2 (≈ 3.62 µM) |  |  |  |  |  |  | 15 | 34 | 13 |  |  |  | > 400000 | > 400000 | > 400000 | 0.03 |
